Measurements: PMC3425077 (Indian Journal of Pharmaceutical Sciences, 2011)

Assays:
Format in all cases: in vivo
[1] = tested on: ulcers; experiment: Ulcerogenic activity, arbitrary scoring of ulcer severity; details: dose mg/Kg b.w.: Std (Aspirin) 200, 4a-4d 100, 4e 200, 4f 75
[2] = tested on: carrageenan induced rat paw edema; experiment: Carrageenan induced rat paw edema method; details: dose mg/Kg b.w.: Std (Aspirin) 200, 4a-4d 100, 4e 200, 4f 75
Method in brief: (§1)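 Animals given test compound or standard were compared with a control group of animals. Significance of the differences between treatment and control was assessed by Student's t test.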

[3] = tested on: radiant heat induced rat tail flick; experiment: Radiant heat induced rat tail flick method; details: dose mg/Kg b.w.: Std (Aspirin) 200, 4a-4d 100, 4e 200, 4f 75
Method in brief: as §1

[4] = tested on: adrenal gland weight; experiment: Adrenal weight change method; details: suppression of adrenal gland weight; dose mg/Kg b.w.: Std (Aspirin) 200, 4a-4d 100, 4e 200, 4f 75
Method in brief: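 Adrenal weight change was one of the anti-inflammatory methods. Treated groups were compared with a control group of animals by Student's t test and marked significant or non-significant.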

CC(=O)Oc1ccccc1C(=O)O [Aspirin]
Ulcer index [1]: 43.33 | Antiinflammatory activity Percentage inhibition Carrageenan method 1 h ([2]; after 1 h): 54.84% | Antiinflammatory activity Percentage inhibition Carrageenan method 3 h ([2]; after 3 h): 55.05% | Antiinflammatory activity Percentage inhibition Carrageenan method 5 h ([2]; after 5 h): 73.81% | Analgesic activity percent protection Rat tail flicK method [3]: 49.39% | Antiinflammatory activity Percentage inhibition Adrenal weight method [4]: 50.13%
